# The list is not random: actives were taken first. Their share in the collection is about 2.3%.
# TRPC6 inh – inhibitors of mouse TRPC6 channel; 1.1% of 310,000 active; AID 2553; HEK293-TRPC6, membrane potential dye, ACh-evoked depolarization; active compounds read low; B-score at 10 µM;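 active = B-score under library mean minus 3 SD, initial fluorescence not abnormally high, positive integrated signal ratio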;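 note: B-score derived from integrated fluorescence ratio over the kinetic read; more negative B-score means stronger inhibition of depolarization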
# TRPC4 agonist – opens the mouse TRPC4 cation channel; B-score at 10 µM; 0.49% of 310,000 active; AID 2237; HEK293 TRPC4beta/mu-opioid, Fluo4 calcium fluorescence; active compounds read high;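 active = B-score above 5 SD of library B-scores, and initial fluorescence ratio not above library mean plus 5 SD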;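 note: positive B-score marks a calcium rise read as TRPC4 activation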
# Target sequence (Q9QUQ5 whole entry, looked up): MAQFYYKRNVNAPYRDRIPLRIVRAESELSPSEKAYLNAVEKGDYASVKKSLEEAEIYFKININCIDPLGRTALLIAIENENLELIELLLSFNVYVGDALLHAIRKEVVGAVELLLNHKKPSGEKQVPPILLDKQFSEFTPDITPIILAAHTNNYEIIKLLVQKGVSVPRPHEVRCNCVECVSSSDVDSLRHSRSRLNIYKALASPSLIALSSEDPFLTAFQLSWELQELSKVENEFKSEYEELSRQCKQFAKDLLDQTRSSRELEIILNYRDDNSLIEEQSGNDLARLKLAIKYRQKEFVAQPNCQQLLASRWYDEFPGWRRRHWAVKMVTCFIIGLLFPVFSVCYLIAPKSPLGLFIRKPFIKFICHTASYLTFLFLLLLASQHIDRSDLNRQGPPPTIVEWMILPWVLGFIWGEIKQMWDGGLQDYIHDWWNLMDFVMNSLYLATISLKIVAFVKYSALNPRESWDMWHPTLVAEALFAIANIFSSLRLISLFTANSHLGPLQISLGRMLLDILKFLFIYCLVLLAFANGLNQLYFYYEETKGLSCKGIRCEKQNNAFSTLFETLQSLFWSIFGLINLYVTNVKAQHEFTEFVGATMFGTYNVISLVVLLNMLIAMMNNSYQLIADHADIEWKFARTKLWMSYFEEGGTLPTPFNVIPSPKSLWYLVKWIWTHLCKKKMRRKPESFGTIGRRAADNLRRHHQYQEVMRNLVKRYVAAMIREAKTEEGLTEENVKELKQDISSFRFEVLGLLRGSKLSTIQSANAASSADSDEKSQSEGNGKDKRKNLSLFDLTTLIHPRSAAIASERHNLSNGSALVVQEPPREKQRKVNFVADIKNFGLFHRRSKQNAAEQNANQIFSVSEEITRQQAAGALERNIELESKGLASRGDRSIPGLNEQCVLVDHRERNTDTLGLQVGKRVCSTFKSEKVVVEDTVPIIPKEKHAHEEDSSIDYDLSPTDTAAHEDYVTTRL
#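 Technique: kinetic Fluo4 calcium fluorescence; Test system: TRPC4beta and mu-opioid receptor HEK293 stable cells; Measure: B-scored integrated calcium fluorescence ratio; Benchmarks: low control buffer alone, high control maximal DAMGO; Schedule: 45 min room-temperature Fluo4 loading, 110 s read.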
# TRPC4 block – inhibitors of mouse TRPC4 channel; Q9QUQ5; HEK293 TRPC4beta/mu-opioid, DAMGO-evoked Fluo4 calcium flux; active compounds read low; B-score at 10 µM; 0.39% of 300,000 active;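 active = B-score over 3 SD under the library average, no early fluorescence shift, positive overall ratio signal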
#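 System: stable TRPC4beta/mu-opioid receptor HEK293 cells; Dosing: single-point compound dosing; Measured by: Fluo4 Ca2+ flux fluorescence; Read-out basis: per-well B score of integrated baseline-normalized Fluo4 ratio.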
# TRPC6 activator – mouse TRPC6 channel activation; AID 2550; B-score at 10 µM; Q61143; 0.13% of 310,000 active; HEK293-TRPC6 membrane potential dye fluorescence; active compounds read high;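 active = B-score of the integrated fluorescence ratio above library mean plus 3 SD, and starting fluorescence ratio within library mean plus 5 SD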;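 note: higher score means more depolarization so channel activation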
# TRPC4 potent – allosterically enhances the mouse TRPC4 cation channel. Q9QUQ5. AID 2227. HEK293 TRPC4beta/mu-opioid, DAMGO EC20, Fluo-4 Ca2+ flux; active compounds read high. 0.42% of 310,000 active. B-score at 10 µM;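 active = B-score of calcium response area above 5 SD of library B-scores, with initial fluorescence ratio within 5 SD of library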;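 note: B-score of integrated fluorescence ratio over time as area under calcium response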
# An asterisk follows results filed as active; i = inactive.
SMILES,TRPC6 inh,TRPC4 agonist,TRPC4 block,TRPC6 activator,TRPC4 potent
COc1ccc(C(=O)O)cc1S(=O)(=O)N(C)CCc1ccccn1,i,46*,i,i,i
CCc1ccc(Nc2n[n+](-c3ccccc3)c(/C=C/c3ccccc3)s2)cc1,i,i,i,i,15*
COc1cccc(-c2c(C(=O)N/N=C(\C)c3ccc(Cl)s3)nnn2-c2nonc2N)c1,i,i,i,i,i
C[C@@H]1CC[C@]2(O[C@H](CCO)C[C@H](O)[C@H]2O)O1,i,i,i,i,i
Cc1cccc(CCNCc2c(C(=O)O)c(C)n(-c3ccccc3)c2C)c1,i,i,i,i,i
COc1ccc(Cn2nnnc2C(c2cc3cccc(C)c3[nH]c2=O)N2CCN(C)CC2)cc1 (stereo not given),i,98*,i,i,i
CC1CC(C)CN(CCCNS(=O)(=O)c2cc(Br)cc3c2N(C(=O)C2CC2)CC3)C1 (stereo not given),i,115*,i,i,i
CN(C)CCN1C(=O)C2C(C(=O)Nc3cc(Cl)cc(Cl)c3)C3C=CC2(O3)C1C(=O)NC1CCCCC1 (stereo not given),i,i,-7*,i,i
COc1ccc(-c2cnc(N)n2CC2CCCO2)cc1 (stereo not given),i,i,i,i,i
Cc1[nH]c(C)c(S(=O)(=O)Nc2cccc(Cl)c2C)c1C(=O)N1CCCCC1,i,i,i,i,i
CC1CCN(C(C)C(=O)Nc2ccccc2-c2ccccc2)CC1 (stereo not given),i,i,-7*,i,i
Cc1cc(OC(=O)c2ccc(S(=O)(=O)N(C)C)cc2)c([N+](=O)[O-])c(=O)[nH]1,i,i,i,i,i
Fc1ccc(-n2cc(-c3ccccc3)c3c(N4CCOCC4)ncnc32)cc1,i,i,i,i,15*
CCN(CCNC(=O)C1CCN(Cc2nc(-c3ccc(Cl)cc3)oc2C)CC1)c1ccccc1,-6.6*,i,i,i,i
CC(C)CCn1nnnc1CN1CCN(c2ccccc2)CC1,i,i,i,i,i
c1ccc(-c2nc3nc4ccccc4nc3n2Cc2ccco2)cc1,i,i,i,i,i
CCCCN1C(=O)C(=O)N(CC(=O)Nc2cc(OCC)c(N3CCOCC3)cc2OCC)C1=O,i,i,i,i,21*
Cc1ccc(NC(=O)C2CC(=O)Nc3ncnn32)c(C)c1 (stereo not given),i,i,i,i,i
CCCCc1c(O)nc(SCC(=O)Nc2cccc3ccccc23)n(-c2ccccc2OC)c1=O,i,i,-5*,i,i
N=c1c2c(ncn1Cc1ccco1)Oc1ccc3ccccc3c1C2c1ccccc1 (stereo not given),i,i,i,i,i
CSCc1c(C(=O)NCCc2ccccn2)oc2ccccc12,i,i,i,i,12*
Cc1cc(C)c(S(=O)(=O)NCC2CCC(C(=O)NCCCN3CCC(C)CC3)CC2)c(C)c1 (stereo not given),i,i,i,i,i
Cc1cccc(CN2CCCC(C(=O)Nc3ccccc3Oc3cccnc3)C2)c1 (stereo not given),i,i,-6*,i,i
CN1CCc2c(sc(NC(=O)c3ccc(S(=O)(=O)N4CCc5ccccc54)cc3)c2C(N)=O)C1,i,i,i,i,i
COc1ccc(-c2noc(N3CCC(C(=O)NCCCN4CCCC(C)C4)CC3)n2)cc1 (stereo not given),i,i,i,i,10*
SMILES,TRPC6 inh,TRPC4 agonist,TRPC4 block,TRPC6 activator,TRPC4 potent
COCCNc1nc(-c2ccccc2)nc2ccccc12,i,i,-5*,i,i
Cc1ccc(N(CCC#N)C(=O)COC(=O)C2CCN(c3ccc(C(F)(F)F)cn3)CC2)cc1,i,i,i,i,i
Cc1cc(N2CCC(C)CC2)nc(NCc2ccccc2)n1,i,i,-6*,i,16*
Cc1ccc(CNC(=O)c2cc3ccccc3oc2=O)cc1,i,i,i,i,i
CN(c1cccc(NC(=O)c2ccc(N(C)S(=O)(=O)c3ccccc3)cc2)c1)S(C)(=O)=O,i,i,i,i,11*
O=C(Nc1ccccc1-c1ccccc1)c1cnccn1,i,i,i,i,13*
O=C(c1ccc(Cl)c(Cl)c1)N1CCN(c2ccccn2)CC1,i,i,i,i,i
CCOc1ccc(NS(=O)(=O)c2ccc(C(=O)N3CCCC(C)C3)cc2)cc1 (stereo not given),i,54*,i,i,i
CSc1nnc(C2CCN(CC(=O)Nc3ccccc3N3CCOCC3)CC2)n1C,i,i,i,i,i
CCc1ccc2[nH]c(=O)c(C(c3nnnn3Cc3ccc(OC)cc3)N3CCOCC3)cc2c1 (stereo not given),i,i,i,i,i
CCCCc1nc(N2CCOCC2)c(C#N)c2c1CCCC2,i,i,-6*,i,i
Cc1ccc(C)n1-c1nnc(N2CCC(C(=O)NCCCN3CC(C)CC(C)C3)CC2)s1 (stereo not given),i,88*,i,i,i
Cc1cccc(NC2CCCCC2NS(=O)(=O)c2ccccc2)c1 (stereo not given),i,i,i,i,13*
CCn1c(NCc2ccco2)nc2ccccc21,i,i,i,i,54*
O=C(O)c1[nH]c2ccccc2c1C(c1cc(Br)ccc1O)c1c(C(=O)O)[nH]c2ccccc12,i,i,i,i,i
CN(C)CCCN(C(=O)c1cc2ccccc2oc1=O)c1nc2ccc(F)cc2s1,i,i,i,i,i
O=C(ONC1=NCCCCC1)c1cccc([N+](=O)[O-])c1,i,i,i,i,i
Cc1ccc2c(C)c(C(=O)N3CCN(c4cnccn4)CC3)oc2c1C,i,i,i,i,i
CCN1CCN(CCc2nc3cc([N+](=O)[O-])ccc3n2C)CC1,i,i,i,i,i
CCOC(=O)Cn1c(=NC(=O)c2ccc([N+](=O)[O-])s2)sc2ccccc21,i,i,i,i,i
CCN(CCCNC(=O)CCCOc1cc(=O)n(C)c2ccccc12)Cc1ccccc1,i,i,i,i,21*
Cc1cc(Oc2ccc(C(C)(C)C)cc2)nc(N2CCOCC2)n1,i,i,i,i,18*
COc1ccc(-c2noc(N3CCC(C(=O)NCCCN4CCCCC4)CC3)n2)cc1,i,i,i,i,i

# Screening results deposited in PubChem BioAssay by Johns Hopkins Ion Channel Center.
